From ChEMBL document CHEMBL2074271 (J Pharmacol Exp Ther, 2002)
Where “and” joins values, the source holds several entries; their conditions need not be identical. Equal values may be shown once.

Tests used:
Format in all cases: functional, cell-based
[1] = molecular target: T1, Solute carrier family 22 member 2 (Rattus norvegicus, UniProt Q9R0W2); test: TP_TRANSPORTER: inhibition of TEA uptake (in the presence of bicarbonate) (TEA: 20 uM) in OCT2-expressing HEK293 cells
T1 sequence (Q9R0W2 whole entry): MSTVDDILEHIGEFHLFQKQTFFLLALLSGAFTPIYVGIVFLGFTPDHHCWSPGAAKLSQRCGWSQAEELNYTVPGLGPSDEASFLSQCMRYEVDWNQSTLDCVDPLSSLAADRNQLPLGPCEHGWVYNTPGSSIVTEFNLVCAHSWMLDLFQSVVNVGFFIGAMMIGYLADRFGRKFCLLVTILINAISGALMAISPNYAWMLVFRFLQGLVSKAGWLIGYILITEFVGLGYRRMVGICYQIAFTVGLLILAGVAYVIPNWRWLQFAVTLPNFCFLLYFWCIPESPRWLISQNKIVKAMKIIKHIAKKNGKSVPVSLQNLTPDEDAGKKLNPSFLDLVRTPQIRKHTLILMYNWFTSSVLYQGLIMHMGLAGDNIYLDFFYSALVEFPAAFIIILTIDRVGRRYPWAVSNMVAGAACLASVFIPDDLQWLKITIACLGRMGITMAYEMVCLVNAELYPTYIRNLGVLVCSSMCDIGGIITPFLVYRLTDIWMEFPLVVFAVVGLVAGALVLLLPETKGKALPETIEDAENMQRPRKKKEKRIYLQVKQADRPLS
In short: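 Stably rOCT1- or rOCT2-transfected HEK 293 cells suspended in bicarbonate (25 mM) Krebs-Henseleit buffer, pH 7.4 set by 95% O2/5% CO2 bubbling, 25°C. […] Percent of uninhibited control; IC50 mean ± S.E.M. of 3–6 experiments.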

[2] = molecular target: T1, Solute carrier family 22 member 2; test: TP_TRANSPORTER: inhibition of TEA uptake (in the absence of bicarbonate) (TEA: 20 uM) in OCT2-expressing HEK293 cells
In short: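 Uptake in rOCT1- or rOCT2-expressing stably transfected HEK 293 cells, run in bicarbonate-free Cross-Taggart phosphate buffer, pH 7.4, 25°C. 20 μM [14C]TEA final, 3 s incubation across inhibitor concentrations; ice-cold stopping buffer, centrifugation, washes, scintillation counting. Expressed relative to control uptake without inhibitor; IC50 mean ± S.E.M. of 3–6 experiments.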

[3] = molecular target: T2, Solute carrier family 22 member 1 (Rattus norvegicus, UniProt Q63089); test: TP_TRANSPORTER: inhibition of TEA uptake (in the presence of bicarbonate) (TEA: 20 uM) in OCT1-expressing HEK293 cells
T2 sequence (Q63089 whole entry): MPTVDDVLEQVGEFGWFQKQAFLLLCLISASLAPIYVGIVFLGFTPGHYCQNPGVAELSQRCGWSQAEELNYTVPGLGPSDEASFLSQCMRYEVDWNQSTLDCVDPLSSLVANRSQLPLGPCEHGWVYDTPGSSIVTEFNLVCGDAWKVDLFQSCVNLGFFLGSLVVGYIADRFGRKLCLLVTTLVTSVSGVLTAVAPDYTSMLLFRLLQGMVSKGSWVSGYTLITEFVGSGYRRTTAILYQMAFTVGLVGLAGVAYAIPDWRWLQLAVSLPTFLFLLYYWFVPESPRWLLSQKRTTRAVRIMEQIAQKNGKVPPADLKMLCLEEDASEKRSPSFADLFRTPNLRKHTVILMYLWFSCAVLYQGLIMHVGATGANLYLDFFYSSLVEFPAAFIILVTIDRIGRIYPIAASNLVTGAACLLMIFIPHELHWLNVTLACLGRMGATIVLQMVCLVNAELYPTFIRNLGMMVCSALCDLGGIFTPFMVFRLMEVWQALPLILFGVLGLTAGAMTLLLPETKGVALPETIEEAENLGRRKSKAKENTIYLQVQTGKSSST
In short: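 Stably rOCT1- or rOCT2-transfected HEK 293 cells suspended in bicarbonate (25 mM) Krebs-Henseleit buffer, pH 7.4 set by 95% O2/5% CO2 bubbling, 25°C.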

[4] = molecular target: T2, Solute carrier family 22 member 1; test: TP_TRANSPORTER: inhibition of TEA uptake (in the absence of bicarbonate) (TEA: 20 uM) in OCT1-expressing HEK293 cells
In short: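 Uptake in rOCT1- or rOCT2-expressing stably transfected HEK 293 cells, run in bicarbonate-free Cross-Taggart phosphate buffer, pH 7.4, 25°C. 20 μM [14C]TEA final, 3 s incubation across inhibitor concentrations; ice-cold stopping buffer, centrifugation, washes, scintillation counting.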

[5] = molecular target: T2, Solute carrier family 22 member 1; test: TP_TRANSPORTER: inhibition of Amantadine uptake (in the presence of bicarbonate) (Amantadine: 10 uM) in OCT1-expressing HEK293 cells
In short: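 Rat OCT1 or OCT2 stably transfected HEK 293 cells, grown to 80% confluence, detached and resuspended in KHS (25 mM bicarbonate, pH 7.4, gassed O2/CO2 95%/5%), protein 5–6 mg/ml. […] Highest cyanine863 tested 200 μM. IC50 from 3–6 experiments.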

Row | IC50 [1] | IC50 [2] | IC50 [3] | IC50 [4] | IC50 [5] | Compound
1 | 210 µM | 290 µM | 500 µM | 280 µM |  | NC12CC3CC(CC(C3)C1)C2 [AMANTADINE]
2 | 1 µM | 1.2 µM | 0.4 µM | 0.45 µM | 89 µM and > 200 µM | CC[n+]1c(CC2C=C(C)N=C(c3ccccc3)N2C)ccc2ccccc21 (stereo not drawn) [Cyanine-863]
3 | 90 µM | 215 µM |  |  |  | CCN(CC)CCNC(=O)c1ccc(N)cc1 [PROCAINAMIDE]
4 | 13 µM | 38 µM |  |  |  | C=C[C@H]1C[N@@]2CC[C@H]1C[C@H]2[C@H](O)c1ccnc2ccc(OC)cc12 [QUININE]
